This note sets out measurements from article PMC4180220 (Drug metabolism letters, 2012).

Holding throughout (type): biochemical
The target in one data set is T1, human P450 1A2 (Homo sapiens, UniProt P05177).
T1 sequence (P05177 1-516): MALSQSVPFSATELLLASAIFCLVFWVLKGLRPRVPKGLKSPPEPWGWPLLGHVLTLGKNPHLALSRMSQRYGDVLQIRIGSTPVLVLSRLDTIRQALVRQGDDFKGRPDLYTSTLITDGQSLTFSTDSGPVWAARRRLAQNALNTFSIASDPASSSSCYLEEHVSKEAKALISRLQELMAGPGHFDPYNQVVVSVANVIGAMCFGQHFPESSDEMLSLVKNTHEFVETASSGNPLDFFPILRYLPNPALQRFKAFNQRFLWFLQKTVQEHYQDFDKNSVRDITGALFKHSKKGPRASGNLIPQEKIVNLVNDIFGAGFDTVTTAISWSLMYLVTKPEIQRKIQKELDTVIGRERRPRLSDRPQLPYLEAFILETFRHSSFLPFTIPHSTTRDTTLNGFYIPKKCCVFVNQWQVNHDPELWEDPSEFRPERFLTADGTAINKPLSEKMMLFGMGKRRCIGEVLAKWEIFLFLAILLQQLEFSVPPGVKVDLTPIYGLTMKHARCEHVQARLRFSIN
The data set is described as follows: Methoxyresorufin O-demethylation.

In data set [1] the target is T2, P450 1A1 (Homo sapiens, UniProt P04798).
T2 sequence (P04798 1-512): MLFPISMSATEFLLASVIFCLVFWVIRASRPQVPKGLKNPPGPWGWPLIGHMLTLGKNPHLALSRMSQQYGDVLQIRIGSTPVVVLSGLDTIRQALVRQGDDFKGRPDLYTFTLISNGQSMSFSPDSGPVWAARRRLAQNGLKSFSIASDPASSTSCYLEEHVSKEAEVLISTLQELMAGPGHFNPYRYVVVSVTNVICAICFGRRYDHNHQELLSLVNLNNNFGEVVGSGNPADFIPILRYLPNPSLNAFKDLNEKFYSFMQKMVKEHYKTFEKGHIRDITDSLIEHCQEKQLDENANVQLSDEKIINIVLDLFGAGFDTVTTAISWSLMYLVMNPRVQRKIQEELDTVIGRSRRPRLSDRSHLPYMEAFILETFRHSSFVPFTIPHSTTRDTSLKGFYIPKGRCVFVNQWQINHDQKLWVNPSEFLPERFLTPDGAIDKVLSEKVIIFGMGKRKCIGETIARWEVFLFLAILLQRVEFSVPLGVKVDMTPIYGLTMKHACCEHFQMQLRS
The data set is described as follows: Ethoxyresorufin O-deethylation.

The next data set deals with T3, human P450 2A6 (Homo sapiens, UniProt P11509).
T3 sequence (P11509 1-494): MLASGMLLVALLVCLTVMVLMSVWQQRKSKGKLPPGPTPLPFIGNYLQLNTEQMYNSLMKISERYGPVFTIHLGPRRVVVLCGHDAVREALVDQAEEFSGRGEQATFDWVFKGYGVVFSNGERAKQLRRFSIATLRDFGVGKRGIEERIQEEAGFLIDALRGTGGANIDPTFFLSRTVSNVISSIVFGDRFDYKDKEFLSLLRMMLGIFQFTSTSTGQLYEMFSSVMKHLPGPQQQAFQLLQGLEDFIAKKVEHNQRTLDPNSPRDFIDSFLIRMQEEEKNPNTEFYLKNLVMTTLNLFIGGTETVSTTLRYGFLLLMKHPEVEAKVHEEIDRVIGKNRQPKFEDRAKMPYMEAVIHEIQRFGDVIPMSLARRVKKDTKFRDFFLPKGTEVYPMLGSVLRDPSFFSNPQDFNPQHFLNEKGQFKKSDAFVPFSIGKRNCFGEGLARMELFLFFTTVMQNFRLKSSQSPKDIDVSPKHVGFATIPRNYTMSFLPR
Nature of the data set: Coumarin 7-hydroxylation inhibition assay.

For the next data set, the target named is T4, rat P4502B1 (Rattus norvegicus, UniProt P00176).
T4 sequence (P00176 1-491): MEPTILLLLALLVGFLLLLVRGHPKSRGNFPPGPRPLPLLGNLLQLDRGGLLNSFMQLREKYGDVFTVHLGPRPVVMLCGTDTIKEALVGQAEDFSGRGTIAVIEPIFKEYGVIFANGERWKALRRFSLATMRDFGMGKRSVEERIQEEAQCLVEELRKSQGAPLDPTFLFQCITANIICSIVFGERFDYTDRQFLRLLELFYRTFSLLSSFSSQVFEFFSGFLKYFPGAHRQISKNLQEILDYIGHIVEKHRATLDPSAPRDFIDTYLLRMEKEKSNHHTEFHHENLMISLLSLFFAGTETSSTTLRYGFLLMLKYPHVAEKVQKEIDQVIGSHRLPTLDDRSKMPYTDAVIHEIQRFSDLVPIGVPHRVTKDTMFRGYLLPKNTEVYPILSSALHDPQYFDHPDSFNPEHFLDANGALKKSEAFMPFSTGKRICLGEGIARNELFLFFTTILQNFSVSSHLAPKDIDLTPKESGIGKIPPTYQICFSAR
The data set is described as follows: Pentoxyresorufin O-depentylation. In outline:
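Rat P450 2B1 supersomes (5 nM final) and resorufin pentyl ether (5 μM final) in 0.1 M potassium phosphate pH 7.6 with MgCl2; test compound in DMSO. Started with NADPH regenerating system (NADP+, glucose-6-phosphate, G6P dehydrogenase), 37°C. Resorufin fluorescence (535/585 nm) progress curves fit second-order; linear coefficient taken as activity.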

Data set [2] addresses T2, P450 1A1. The data set is described as follows: Mechanism-based inhibition of P450 1A1. The conditions noted are these: NADPH-dependency assay. The gist of the method:
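Human P450 1A1 supersomes (5 nM final) pre-incubated 5 min at 37°C with the test compound at varied concentrations in 0.1 M potassium phosphate pH 7.6 with MgCl2, with or without NADPH regenerating system. Reaction started with resorufin ethyl ether (5 μM final) plus buffer or the regenerating system. Resorufin formation followed at 535 nm ex/585 nm em, 37°C; DMSO controls.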

The mark [3] stands for this setting: compounds of this study, log conversion of the IC50.
Where [4] appears, read: read-out: IC50 2A6, human P450 2A6 supersomes, coumarin 5 μM, Dixon plot.

pIC50: −log10 of the molar value. Entries after “also recorded” stand apart in the source; their conditions may differ. Where two headings read alike, the source gives them in different places. Bounds are passed on as bounds.

As a reminder, the pIC50 is the IC50 on a negative log10 scale, so that one unit is a factor of ten. In the case of `O=c1cc(-c2ccccc2O)oc2ccccc12` [2′-HF, reference compound], at human P450 1A2 (setting [3]), the “Actual (EL) logIC50 (9-logIC50), P450 1A2” value worked out at 5.0273. Moreover, at P450 1A1 [1] (setting [3]), the “Actual (EL) logIC50 (9-logIC50), P450 1A1” value amounted to 4.7518. Moreover, on human P450 2A6 (setting [4]), the pIC50 was less than 4.30.

`C#CCOc1ccccc1-c1cc(=O)c2ccccc2o1` [2′-PF, 2′-flavone propargyl ether]: at human P450 1A2 (setting [3]), the “Actual (EL) logIC50 (9-logIC50), P450 1A2” value was found to be 5.8894. At P450 1A1 [1] (setting [3]), the “Actual (EL) logIC50 (9-logIC50), P450 1A1” value stood at 6.2518. Further, the pIC50 on human P450 2A6 (setting [4]) is less than 5.00. Further, on rat P4502B1, the “Inhibition of P450 2B1 (in words)” value is given as “inhibited”.

For `O=c1cc(-c2cccc(O)c2)oc2ccccc12` [3′-HF, reference compound], the “Actual (EL) logIC50 (9-logIC50), P450 1A2” value at human P450 1A2 (setting [3]) is given as 5.0353. For the same compound, the “Actual (EL) logIC50 (9-logIC50), P450 1A1” value at P450 1A1 [1] (setting [3]) came out at 5.3010. In addition, the pIC50 on human P450 2A6 (setting [4]) was less than 4.30.

As to `C#CCOc1cccc(-c2cc(=O)c3ccccc3o2)c1` [3′-PF, 3′-flavone propargyl ether], the “Actual (EL) logIC50 (9-logIC50), P450 1A2” value on human P450 1A2 (setting [3]) was 6.1739. The “Actual (EL) logIC50 (9-logIC50), P450 1A1” value on P450 1A1 [1] (setting [3]) is on record as 7.6990. Also, the negative logarithm of the IC50 (pIC50) at human P450 2A6 (setting [4]) was less than 5.00. The “Mechanism-based inhibition of P450 1A1 (in words)” value at P450 1A1 [2] is given as “ability to cause mechanism-based inhibition; also recorded: exhibited mechanism-based inhibition”.

Consider `O=c1cc(-c2ccc(O)cc2)oc2ccccc12` [4′-HF, reference compound], for which, at human P450 1A2 (setting [3]), the “Actual (EL) logIC50 (9-logIC50), P450 1A2” value was 5.1858. Moreover, on P450 1A1 [1] (setting [3]), the “Actual (EL) logIC50 (9-logIC50), P450 1A1” value came to 4.7378. At human P450 2A6 (setting [4]), the pIC50 is less than 4.30.

With `C#CCOc1ccc(-c2cc(=O)c3ccccc3o2)cc1` [4′-PF, 4′-flavone propargyl ether], the “Actual (EL) logIC50 (9-logIC50), P450 1A2” value at human P450 1A2 (setting [3]) was 5.8962. Also, the “Actual (EL) logIC50 (9-logIC50), P450 1A1” value on P450 1A1 [1] (setting [3]) came out at 6.1871. Further, on human P450 2A6 (setting [4]), the pIC50 is less than 5.00.

Take `O=c1cc(-c2ccccc2)oc2cccc(O)c12` [Compound 5-HF, 5-hydroxy flavone, reference compound]: the pIC50 on human P450 2A6 and on rat P4502B1 was less than 4.30 throughout.

Regarding `C#CCOc1cccc2oc(-c3ccccc3)cc(=O)c12` [Compound 5-PF, 5-flavone propargyl ether], at human P450 1A2 (setting [3]), the “Actual (EL) logIC50 (9-logIC50), P450 1A2” value was 6.4202. Further, the “Actual (EL) logIC50 (9-logIC50), P450 1A1” value on P450 1A1 [1] (setting [3]) turned out to be 5.7959. In addition, the pIC50 on human P450 2A6 (setting [4]) was less than 5.00.

With `O=c1cc(-c2ccccc2)oc2ccc(O)cc12` [Compound 6-HF, reference compound], on human P450 1A2 (setting [3]), the “Actual (EL) logIC50 (9-logIC50), P450 1A2” value came out at 5.1599. Moreover, the “Actual (EL) logIC50 (9-logIC50), P450 1A1” value on P450 1A1 [1] (setting [3]) stood at 4.9080. Besides, the pIC50 at human P450 2A6 (setting [4]) is less than 4.30.

As to `C#CCOc1ccc2oc(-c3ccccc3)cc(=O)c2c1` [Compound 6-PF, 6-flavone propargyl ether], on P450 1A1 [1] (setting [3]), the “Actual (EL) logIC50 (9-logIC50), P450 1A1” value came out at 6.4318. At human P450 2A6 (setting [4]), the pIC50 was less than 5.00.

As for `C#CCOc1ccc2c(c1)C(=O)CC(c1ccccc1)O2` (centres unmarked) [Compound 6-PFN, 6-flavanone propargyl ether], on human P450 1A2, the pIC50 is less than 5.00 and the “Inhibition of P450 1A2 (in words)” value is “did not show inhibition”. In addition, on P450 1A1 [1], the “Actual (EL) logIC50 (9-logIC50), P450 1A1” value stood at 5.2388 and the pIC50 is 5.24. The pIC50 on human P450 2A6 is less than 5.00. The “Inhibition of P450 2B1 (in words)” value at rat P4502B1 is “inhibited”.

In the case of `O=c1cc(-c2ccccc2)oc2cc(O)ccc12` [Compound 7-HF, 7-hydroxy flavone, reference compound], the pIC50 was 5.59 against human P450 1A2, 5.17 at P450 1A1 [1], less than 4.30 against human P450 2A6 and less than 4.30 at rat P4502B1. Also, at P450 1A1 [2], the “Mechanism-based inhibition of P450 1A1 (in words)” value is “exhibited mechanism-based inhibition”.

For the compound `C#CCOc1ccc2c(=O)cc(-c3ccccc3)oc2c1` [Compound 7-PF, 7-flavone propargyl ether], the pIC50 on human P450 2A6 (setting [4]) was less than 5.00.

For the compound `C#CCOc1ccc2c(c1)OC(c1ccccc1)CC2=O` (centres unmarked) [Compound 7-PFN, 7-flavanone propargyl ether], on human P450 1A2, the “Actual (EL) logIC50 (9-logIC50), P450 1A2” value came to 6.0132 and the negative logarithm of the IC50 (pIC50) is 6.01. At P450 1A1 [1], the “Actual (EL) logIC50 (9-logIC50), P450 1A1” value stood at 5.2233 and the pIC50 is 5.22. Moreover, the pIC50 against human P450 2A6 was less than 5.00.
